Measurements: ChEMBL document CHEMBL4387710, “Fragment-Based Discovery of an Apolipoprotein E4 (apoE4) Stabilizer” (J Med Chem, 2019)
Active and inactive are the calls of the source. The rule behind the calls is not given here.

What was measured:
[1] = Binding affinity to N-terminal thrombin-recognition site-fused His6-tagged human apolipoprotein E4 N-terminal domain without leader sequence (1 to 164 residues) expressed in Escherichia coli BL21-(DE3)-T1R cells by 13C-HSQC NMR spectroscopy
Homo sapiens [2] = species: Homo sapiens; assay: (§1) Binding affinity to human recombinant full-length N-terminal thrombin-recognition site-fused His6-tagged apolipoprotein E4 (1 to 299 residue) F257A/W246R/V269A/L279Q/V287E mutant expressed in Escherichia coli BL21-(DE3)-T1R cells assessed as change in melting temperature at 5 mM incubated for 15 mins by SYPRO orange dye-based thermal shift assay
How it was run: (§2)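 Thermal shift assay: compound added at 5 mM to full-length mutant apoE protein (apoE4 or apoE3). Stabilization is reported as the shift in melting temperature, in degrees.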

[3] = Solubility of the compound in PBS by NMR method; format: physicochemical
[4] = (§3) Binding affinity to N-terminal thrombin-recognition site-fused His6-tagged human apolipoprotein E4 N-terminal domain without leader sequence (1 to 164 residues) expressed in Escherichia coli BL21-(DE3)-T1R cells by surface plasmon resonance analysis
[5] = Binding affinity to full-length human recombinant C-terminal FLAG/His-tagged apolipoprotein E4 expressed in HEK293-6E cells by surface plasmon resonance assay
Homo sapiens [6] = species: Homo sapiens; assay: as §1, with “E3” for “E4”; how it was run: as §2
Homo sapiens [7] = species: Homo sapiens; assay: as §3, with “cells assessed as breakdown of DMPG liposomes at 500 uM after 30 mins” for “cells”, “dynamic light scattering” for “surface plasmon resonance”
How it was run: (§4)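 DMPG liposome breakdown assay: large DMPG liposomes incubated with apoE protein (N-terminal domain, or full-length wild-type from mammalian cells). Breakdown into smaller discoidal complexes is read as a fall in light-scattering intensity. Liposomes alone serve as control. Compound is tested as a dose series covering 15.6 to 500 μM.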

[8] = Binding affinity to full-length human recombinant C-terminal FLAG/His-tagged apolipoprotein E3 expressed in HEK293-6E cells by surface plasmon resonance assay
Homo sapiens [9] = species: Homo sapiens; assay: Binding affinity to full-length human recombinant C-terminal FLAG/His-tagged apolipoprotein E4 expressed in HEK293-6E cells assessed as breakdown of DMPG liposomes at 500 uM after 30 mins by dynamic light scattering analysis; format: cell-based; how it was run: as §4
Homo sapiens [10] = species: Homo sapiens; assay: as §1, with “at 1” for “at 5”
Astrocyte [11] = assay: Antineuroinflammatory activity in human induced pluripotent stem cell-derived astrocytes harboring apolipoprotein E4/4 assessed reduction in TNFalpha/IL-1beta/IFNgamma-stimulated IL-6 secretion preincubated for 1 hr followed by TNFalpha/IL-1beta/IFNgamma stimulation and measured after 24 hrs; format: functional, cell-based
Astrocyte [12] = assay: Antineuroinflammatory activity in human induced pluripotent stem cell-derived astrocytes harboring apolipoprotein E4/4 assessed reduction in TNFalpha/IL-1beta/IFNgamma-stimulated IL-8 secretion preincubated for 1 hr followed by TNFalpha/IL-1beta/IFNgamma stimulation and measured after 24 hrs; format: functional, cell-based
Astrocyte [13] = assay: Cytotoxicity against human induced pluripotent stem cell-derived astrocytes harboring apolipoprotein E4/4 assessed as effect on cell viability at 12.5 uM to 100 uM preincubated for 1 hr followed by TNFalpha/IL-1beta/IFNgamma stimulation and measured after 24 hrs by CellTiter-Glo luminescent cell viability assay; format: cell-based

## CCNS(=O)(=O)c1ccc(-c2cc(Cl)cc(C3(C(=N)N)CCC3)c2)cc1
[1]
  Kd: 20 µM

## N=C(N)C1(c2cccc(Cl)c2)CCC1
Homo sapiens [2]
  ΔTm: 4 °C
[1]
  Kd: 900 µM
[3]
  solubility: ≥ 500 µM
[4]
  Kd: 205 µM
[5]
  Kd: 233 µM
Homo sapiens [6]
  ΔTm: 0.5 °C
Homo sapiens [7]
  Activity: Active
[8]
  Kd: 890 µM
Homo sapiens [9]
  Activity: Active

## N=C(N)C1(c2cc(Cl)cc(-c3ccc(CN)cc3)c2)CCC1
[1]
  Kd: < 5 µM

## CC(C)(O)c1ccc(-c2cc(Cl)cc(C3(C(=N)N)CCC3)c2)cc1
[1]
  Kd: 30 µM

## N=C(N)C1(c2cc(Cl)cc(-c3ccc(CO)c(Cl)c3)c2)CCC1
[1]
  Kd: 8 µM

## N=C(N)C1(c2cc(Cl)cc(-c3ccccc3)c2)CCC1
[1]
  Kd: 230 µM

## CC(=O)NCc1ccc(-c2cc(Cl)cc(C3(C(=N)N)CCC3)c2)cc1
[1]
  Kd: 20 µM

## CN(C)CCNC(=O)c1ccc(-c2cc(Cl)cc(C3(C(=N)N)CCC3)c2)cc1
[1]
  Kd: < 5 µM
Homo sapiens [10]
  ΔTm: 4 °C
Astrocyte [11]
  Activity: Dose-dependent effect
Astrocyte [12]
  Activity: Dose-dependent effect
Astrocyte [13]
  Activity: Non-Toxic
